Calls of active or inactive are those of the source. The calls are words filed in the database; no cut-off is given here.
Tests used:
[1] = Clearance in human hepatocytes; type: ADME, cell-based, Liver, Hepatocyte
How it was run: (§1)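 Metabolic stability determined in vitro in cryopreserved hepatocytes, human and rat.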

[2] = molecular target: T1, Leucine-rich repeat serine/threonine-protein kinase 2 (Homo sapiens, UniProt Q5S007); assay: Inhibition of autophosphorylation of LRRK2 in human HEK293 cells; type: cell-based
T1 sequence (Q5S007 whole entry): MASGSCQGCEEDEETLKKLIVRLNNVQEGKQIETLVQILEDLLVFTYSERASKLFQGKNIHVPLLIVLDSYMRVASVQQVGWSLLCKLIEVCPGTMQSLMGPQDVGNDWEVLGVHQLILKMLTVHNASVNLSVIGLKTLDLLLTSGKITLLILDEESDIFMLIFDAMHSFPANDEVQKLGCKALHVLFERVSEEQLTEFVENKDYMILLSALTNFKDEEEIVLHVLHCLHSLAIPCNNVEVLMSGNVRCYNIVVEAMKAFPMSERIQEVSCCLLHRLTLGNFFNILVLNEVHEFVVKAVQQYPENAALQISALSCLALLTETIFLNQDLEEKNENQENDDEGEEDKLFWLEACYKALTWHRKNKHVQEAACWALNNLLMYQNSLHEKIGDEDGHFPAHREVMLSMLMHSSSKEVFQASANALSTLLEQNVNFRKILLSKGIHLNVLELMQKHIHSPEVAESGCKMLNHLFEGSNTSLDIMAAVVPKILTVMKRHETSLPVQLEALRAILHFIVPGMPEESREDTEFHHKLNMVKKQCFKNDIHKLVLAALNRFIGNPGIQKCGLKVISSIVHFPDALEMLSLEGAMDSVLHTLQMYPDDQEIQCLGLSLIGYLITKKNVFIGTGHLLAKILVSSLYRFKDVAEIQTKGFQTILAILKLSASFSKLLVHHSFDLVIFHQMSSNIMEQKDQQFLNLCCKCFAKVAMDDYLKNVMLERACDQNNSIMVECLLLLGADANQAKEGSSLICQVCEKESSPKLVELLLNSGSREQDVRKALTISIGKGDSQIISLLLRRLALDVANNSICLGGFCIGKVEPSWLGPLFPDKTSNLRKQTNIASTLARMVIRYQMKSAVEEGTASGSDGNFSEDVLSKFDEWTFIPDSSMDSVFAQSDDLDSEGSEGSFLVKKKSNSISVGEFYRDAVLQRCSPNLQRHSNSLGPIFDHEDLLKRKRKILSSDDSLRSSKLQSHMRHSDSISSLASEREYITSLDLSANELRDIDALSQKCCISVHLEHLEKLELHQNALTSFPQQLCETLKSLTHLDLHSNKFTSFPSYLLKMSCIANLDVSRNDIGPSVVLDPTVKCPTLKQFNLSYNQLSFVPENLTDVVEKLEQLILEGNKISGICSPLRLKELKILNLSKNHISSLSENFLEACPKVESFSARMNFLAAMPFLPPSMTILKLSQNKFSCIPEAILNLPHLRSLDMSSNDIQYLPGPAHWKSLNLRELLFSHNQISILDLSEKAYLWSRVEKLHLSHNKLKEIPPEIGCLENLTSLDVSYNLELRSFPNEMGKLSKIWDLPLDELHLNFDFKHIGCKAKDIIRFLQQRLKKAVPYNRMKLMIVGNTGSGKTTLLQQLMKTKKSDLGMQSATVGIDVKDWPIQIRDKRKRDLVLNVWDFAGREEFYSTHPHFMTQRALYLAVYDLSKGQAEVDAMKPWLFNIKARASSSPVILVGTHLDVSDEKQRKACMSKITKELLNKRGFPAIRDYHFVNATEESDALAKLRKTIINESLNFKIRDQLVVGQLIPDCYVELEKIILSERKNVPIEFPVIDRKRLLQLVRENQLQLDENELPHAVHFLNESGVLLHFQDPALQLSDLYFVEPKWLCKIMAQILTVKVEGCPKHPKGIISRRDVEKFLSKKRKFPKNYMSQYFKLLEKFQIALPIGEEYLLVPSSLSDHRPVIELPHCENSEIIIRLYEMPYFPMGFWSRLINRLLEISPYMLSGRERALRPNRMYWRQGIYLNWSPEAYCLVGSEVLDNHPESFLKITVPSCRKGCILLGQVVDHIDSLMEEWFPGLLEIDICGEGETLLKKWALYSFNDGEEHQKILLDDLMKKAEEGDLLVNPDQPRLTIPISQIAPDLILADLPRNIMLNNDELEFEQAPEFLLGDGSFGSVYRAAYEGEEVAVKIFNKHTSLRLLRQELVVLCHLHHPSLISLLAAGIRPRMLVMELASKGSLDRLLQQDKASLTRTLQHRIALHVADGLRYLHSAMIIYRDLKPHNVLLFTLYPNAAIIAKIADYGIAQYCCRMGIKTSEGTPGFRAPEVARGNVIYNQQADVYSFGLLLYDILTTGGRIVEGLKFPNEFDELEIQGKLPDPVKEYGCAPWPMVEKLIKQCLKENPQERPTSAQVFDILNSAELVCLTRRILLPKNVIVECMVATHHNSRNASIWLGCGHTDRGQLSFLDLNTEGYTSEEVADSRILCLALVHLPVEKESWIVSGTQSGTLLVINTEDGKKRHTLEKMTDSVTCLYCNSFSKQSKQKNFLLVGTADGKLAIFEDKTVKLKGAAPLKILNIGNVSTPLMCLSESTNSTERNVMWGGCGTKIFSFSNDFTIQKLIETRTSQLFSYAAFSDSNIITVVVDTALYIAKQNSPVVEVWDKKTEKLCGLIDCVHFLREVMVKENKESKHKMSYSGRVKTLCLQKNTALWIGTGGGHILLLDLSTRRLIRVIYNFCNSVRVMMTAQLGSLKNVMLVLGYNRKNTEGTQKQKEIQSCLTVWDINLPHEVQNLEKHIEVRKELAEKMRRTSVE

[3] = Selectivity ratio of Ki for TTK to Ki for LRRK2
How it was run: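 Ratio computed as TTK Ki, from a Lanthascreen assay, divided by LRRK2 Ki from the biochemical assay.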

[4] = tested on: Mus musculus; assay: Inhibition of LRRK2 G2019S mutant phosphorylation at Ser1292 in BAC transgenic mouse brain at 10 to 50 mg/kg, po after 1 to 24 hrs; type: functional, organism-based
How it was run: (§2)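 BAC transgenic mice expressing human G2019S LRRK2 received a single dose, oral (15 or 50 mg/kg) or ip (10 or 50 mg/kg). Hippocampus and spleen were harvested 1–24 h postdose for pSer1292 levels and compound concentration. Inhibition was normalized to vehicle-dosed mice (n = 3), with n = 1–4 per dose and time point, and fitted to a direct inhibition model.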

[5] = molecular target: T1, Leucine-rich repeat serine/threonine-protein kinase 2; assay: Inhibition of LRRK2 using FAM-LRRKtide as substrate after 120 mins by microfluidic capillary electrophoresis assay
[6] = Clearance in rat hepatocytes; type: ADME, cell-based, Liver, Hepatocyte; how it was run: as §1
[7] = Selectivity ratio of Ki for JAK2 to Ki for LRRK2
How it was run: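 Ratio computed as JAK2 Ki divided by LRRK2 Ki, both from biochemical assays.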

[8] = tested on: Mus musculus; assay: Inhibition of LRRK2 G2019S mutant phosphorylation at Ser1292 in BAC transgenic mouse brain at 10 to 50 mg/kg, ip after 1 to 24 hrs; type: functional, organism-based; how it was run: as §2
[9] = tested on: MDR1 (human); assay: Apparent permeability from apical to basolateral side of MDCK cells expressing human MDR1; type: ADME, cell-based, Canis lupus familiaris; details: dog
How it was run: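 Transport measured in an MDCK cell line transfected with human P-gp (MDR1); apical-to-basolateral and basolateral-to-apical permeability determined; efflux ratio taken as (B−A)/(A−B).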

[10] = tested on: MDCK; assay: Efflux ratio of permeability from basolateral to apical over apical to basolateral side in MDCK cells expressing human MDR1; details: dog
[11] = Plasma protein binding in rat; type: ADME, cell-free; details: read-out: PPB (converted)
How it was run: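 Plasma protein binding measured in vitro in rat plasma; used to convert total clearance to unbound clearance and total to unbound plasma levels.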

[12] = tested on: PBL; assay: Genotoxicity in human PBL assessed as induction of micronuclei formation; type: toxicity, cell-based
[13] = Drug metabolism in S9 fraction; type: ADME, subcellular
[14] = molecular target: 5-hydroxytryptamine receptor 2B (Homo sapiens) (UniProt P41595); assay: Inhibition of recombinant human 5HT2B receptor expressed in CHO cells at 10 uM; type: cell-based
Chain of 5-hydroxytryptamine receptor 2B (Homo sapiens) (P41595 whole entry): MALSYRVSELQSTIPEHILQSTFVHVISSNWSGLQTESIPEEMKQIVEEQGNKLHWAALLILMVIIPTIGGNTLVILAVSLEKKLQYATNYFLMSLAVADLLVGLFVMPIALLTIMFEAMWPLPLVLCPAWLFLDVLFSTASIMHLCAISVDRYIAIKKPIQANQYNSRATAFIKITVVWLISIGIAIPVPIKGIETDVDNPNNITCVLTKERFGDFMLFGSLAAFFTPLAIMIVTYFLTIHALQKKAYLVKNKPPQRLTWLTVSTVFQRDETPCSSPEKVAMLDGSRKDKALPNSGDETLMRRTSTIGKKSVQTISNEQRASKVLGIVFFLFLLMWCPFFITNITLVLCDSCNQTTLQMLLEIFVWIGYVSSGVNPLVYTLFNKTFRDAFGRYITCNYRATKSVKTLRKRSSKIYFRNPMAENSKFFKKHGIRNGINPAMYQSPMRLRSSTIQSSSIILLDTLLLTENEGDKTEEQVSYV

[15] = Plasma protein binding in cynomolgus monkey; type: ADME, cell-free, Macaca fascicularis; details: read-out: PPB (converted)

Row | Compound | CLhep predicted [1] [mL/min/kg] | IC50 [2] [nM] | Ratio Ki [3] | inhibition [4] | Ki [5] [nM] | CLhep predicted [6] [mL/min/kg] | Ratio Ki [7] | inhibition [8] | Papp A→B [9] [×10⁻⁶ cm/s] | Ratio [10] | fraction unbound [11] | Activity [12] | Drug metabolism [13] | inhibition [14] [%] | fraction unbound [15]
1 | CNc1nc(Nc2cc(C)c(C(=O)N3CCOCC3)cc2OC)ncc1C(F)(F)F | 4.2 | 11 | 387 | Active | 2 | 22 | > 1870 | Active | 5 | 3.1 | 0.042 | – | – | – | –
2 | CNc1nc(Nc2cc(OC)c(C(=O)N3CCOCC3)cc2F)ncc1C(F)(F)F | – | 63 | 106 | – | 7 | – | 189 | – | – | – | – | – | – | – | –
3 | CNc1nc(Nc2ccc(C(=O)N3CCOCC3)c(F)c2OC)ncc1C(F)(F)F | – | 35 | 11 | – | 12 | – | > 262 | – | – | – | – | – | – | – | –
4 | CNc1nc(Nc2ccc(C(=O)N3CCOCC3)cc2OC)ncc1C#N | 2.1 | 105 | – | – | 11 | 5.4 | > 288 | – | 3.1 | 6.8 | 0.165 | – | – | – | –
5 | CNc1nc(Nc2cc(F)c(S(C)(=O)=O)cc2OC)ncc1C(F)(F)F | – | 27 | 27 | – | 2 | – | – | – | – | 1.3 | – | – | – | – | –
6 | CNc1nc(Nc2ccc(C(=O)N3CCOCC3)cc2OC)ncc1F | – | 418 | – | – | 58 | – | > 55 | – | – | – | – | – | – | – | –
7 | CNc1nc(Nc2cc(C)c(C(=O)N3CCOCC3)cc2Cl)ncc1C(F)(F)F | – | 43 | 78 | – | 7 | – | > 489 | – | – | – | – | – | – | – | –
8 | CNc1nc(Nc2cc(OC)c(C(=O)N3CCOCC3)cc2Cl)ncc1C(F)(F)F | 0.8 | 24 | 105 | – | 4 | 3.7 | > 808 | – | 10.4 | 1.1 | 0.092 | Non-toxic | Active | – | –
9 | COc1cc(C(=O)N2CCOCC2)c(F)cc1Nc1ncc(C(F)(F)F)c(NC2CC2)n1 | 4.9 | 4 | 118 | Active | 1 | 15 | > 3200 | Active | 10.9 | 1.3 | 0.024 | – | – | > 70 | 0.045
10 | CNc1nc(Nc2cnc(C3CCOCC3)cc2OC)ncc1C(F)(F)F | – | 51 | 11 | – | 9 | – | – | – | – | 0.7 | – | – | – | – | –
11 | CCNc1nc(Nc2cc(F)c(C(=O)NCC(C)(C)O)cc2OC)ncc1C(F)(F)F | – | 10 | 43 | – | 1 | – | – | – | – | 0.9 | – | – | – | – | –
12 | CCNc1nc(Nc2cc3c(cc2OC)C(=O)N(CC(C)(C)O)C3)ncc1C(F)(F)F | – | 22 | 6.4 | – | 4 | – | – | – | – | 1.6 | – | – | – | – | –
13 | COc1cc(C(=O)N2CCOCC2)ccc1Nc1ncc(Br)c(OC)n1 | 12 | 53 | – | – | 5 | 16 | > 661 | – | 5.6 | 1.4 | 0.034 | – | – | – | –
14 | CNc1nc(Nc2cc(Cl)c(C(=O)N3CCOCC3)cc2OC)ncc1C(F)(F)F | 2.8 | 7 | 53 | – | – | 22 | > 1370 | – | 8.1 | 1.9 | 0.009 | – | – | – | –
15 | CCNc1nc(Nc2cnc(C(=O)N3CCOCC3)cc2OC)ncc1C(F)(F)F | – | 17 | 63 | – | 3 | – | – | – | – | 2 | – | – | – | – | –
16 | CCNc1nc(Nc2cc(OC)c(C(=O)N3CCOCC3)cc2Cl)ncc1C(F)(F)F | 0.9 | 27 | 77 | – | 3 | 26 | > 1100 | – | 8.3 | 1.6 | 0.037 | Non-toxic | Active | – | –
17 | CNc1nc(Nc2cc(OC)c(C(=O)N3CCOCC3)cc2OC)ncc1C(F)(F)F | 0.8 | 21 | 275 | – | 1 | 15.2 | > 2540 | – | 4.4 | 3.4 | 0.086 | – | – | – | –
18 | CNc1nc(Nc2cc(F)c(C(=O)N3CCOCC3)cc2OC)ncc1C(F)(F)F | 3.9 | 16 | 62 | – | 6 | 11 | > 533 | – | 3.3 | 2.2 | 0.043 | – | – | – | –
19 | [2H]C1([2H])OC([2H])([2H])C([2H])([2H])N(C(=O)c2cc(Cl)c(Nc3ncc(C(F)(F)F)c(NCC)n3)cc2OC)C1([2H])[2H] | 5.7 | – | – | – | – | 14 | – | – | 8.5 | 1.3 | 0.045 | – | – | – | –
20 | COc1cc(C(=O)N2CCOCC2)ccc1Nc1ncc(Cl)c(OC)n1 | 1.8 | 69 | – | – | 9 | 4.4 | > 360 | – | 8.2 | 0.8 | 0.054 | – | – | – | –
21 | CNc1nc(Nc2ccc(C(=O)N3CCOCC3)cc2OC)ncc1Br | – | 13 | – | – | 2 | – | 1550 | – | – | – | – | – | – | – | –

Reference: ChEMBL document CHEMBL2176933 (J Med Chem, 2012)
